Laboratory results reported in ChEMBL document CHEMBL1240327, “Small molecules enhance autophagy and reduce toxicity in Huntington's disease models” (Nat Chem Biol, 2007).
The source made the active and inactive calls. The rule behind the calls is not given here.

Columns and labels:
PC-12 [1] = test: Enhancement of autophagy in rat PC12 cells assessed as decrease in alpha-synuclein A53T mutant level at 43 uM by immunoblotting; assay type: functional, cell-based
Summary of the method: (§1)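 Stable PC12 line with doxycycline-inducible HA-tagged A53T α-synuclein; induced with 1 μg/ml doxycycline for 48 h, then doxycycline removed. Compounds added during the 24 h switch-off period, from 5 mg ml⁻¹ DMSO stock diluted 1:20000, 1:4000 or 1:400. HA immunoblot, densitometry relative to actin; control set to 100 %; three independent experiments, factorial ANOVA.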

[2] = Cytotoxicity against african green monkey COS7 cells at 47 uM after 24 hrs by FACS analysis; assay type: cell-based; details: chlorocebus aethiops, cos-7, 24 h
[3] = biological target: Huntingtin (Homo sapiens) (UniProt P42858); test: Inhibition of EGFP-tagged huntingtin aggregation expressed in african green monkey COS7 cells at 47 uM after 48 hrs by […]; assay type: cell-based; details: COS-7
[4] = biological target: Huntingtin (Homo sapiens) (UniProt P42858); test: Inhibition of EGFP-tagged huntingtin expressed in african green monkey COS7 cells assessed as protection against protein-induced cell death at 47 uM after 48 hrs by Western blot analysis; assay type: cell-based; details: COS-7
[5] = biological target: Huntingtin (Mus musculus) (UniProt P42859); test: Inhibition of EGFP-tagged huntingtin aggregation in MEF harboring Atg5 gene at 47 uM after 48 hrs by Western blot analysis
[6] = biological target: Huntingtin (Mus musculus) (UniProt P42859); test: Inhibition of EGFP-tagged huntingtin aggregation in Atg5-deficient MEF at 47 uM after 48 hrs by Western blot analysis
HeLa [7] = test: Induction of autophagy in human HeLa cells harboring MAP1LC3 gene at 47 uM after 24 hrs by DAPI staining-based fluorescence microscopy; assay type: functional, cell-based
Summary of the method: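 Stable EGFP-LC3 HeLa cells treated 24 h. EGFP-positive autophagic vesicles were imaged by confocal microscopy with DAPI nuclear counterstain.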

HeLa [8] = test: Increase in MAP1LC3 level in bafilomycin A1-treated human HeLa cells at 47 uM treated fro 24 hrs before bafilomycin A1 challenge by immunoblotting analysis; assay type: functional, cell-based
Summary of the method: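 HeLa cells stably expressing EGFP-LC3 were pretreated with compound for 24 h, then given 200 nM bafilomycin A1 for 4 h. EGFP-LC3-II was measured by anti-EGFP immunoblot with densitometry relative to actin, from three independent experiments.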

Drosophila melanogaster [9] = test: Neuroprotective activity in Drosophila melanogaster Huntington's disease model harboring huntington protein mutant assessed as protection against neurodegeneration at 100 uM; assay type: functional, organism-based
Drosophila melanogaster [10] = test: Toxicity against Drosophila melanogaster Huntington's disease model at 100 uM; assay type: organism-based; details: in vivo
[11] = biological target: Serine/threonine-protein kinase mTOR (Homo sapiens) (UniProt P42345); test: Inhibition of mTOR phosphorylation expressed in african green monkey COS7 cells at 47 uM by Western blot analysis; assay type: cell-based; details: COS-7
COS-7 [12] = test: Effect on ATg6 level in african green monkey COS7 cells at 47 uM after 24 hrs by immunoblotting; assay type: functional, cell-based; details: Chlorocebus aethiops
COS-7 [13] = test: Effect on ATg5 level in african green monkey COS7 cells at 47 uM after 24 hrs by immunoblotting; assay type: functional, cell-based; details: Chlorocebus aethiops
COS-7 [14] = test: Effect on ATg7 level in african green monkey COS7 cells at 47 uM after 24 hrs by immunoblotting; assay type: functional, cell-based; details: Chlorocebus aethiops
COS-7 [15] = test: Effect on ATg12 level in african green monkey COS7 cells at 47 uM after 24 hrs by immunoblotting; assay type: functional, cell-based; details: Chlorocebus aethiops
COS-7 [16] = test: Increase in conjugated Atg12-Atg5 level in african green monkey COS7 cells at 47 uM after 24 hrs by immunoblotting; assay type: functional, cell-based; details: Chlorocebus aethiops
HeLa [17] = test: Inhibition of proteasome activity in human HeLa cells assessed as induction of ubiquitinG76V-EGFP reporter level at 47 uM after 24 hrs by immunoblotting
PC-12 [18] = test: Enhancement of rapamycin-induced clearance of alpha-synuclein A53T mutant protein in rat PC12 cells at 140 uM after 8 hrs by immunoblotting; assay type: functional, cell-based
Summary of the method: (§2)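 Inducible PC12 A53T α-synuclein line (1 μg/ml doxycycline, 48 h, then switched off). Compound given alone or with 0.2 μM rapamycin over an 8 h switch-off period. Read-out is anti-HA immunoblot with densitometry relative to actin, n=3, control as 100 %.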

PC-12 [19] = test: Enhancement of rapamycin-induced clearance of alpha-synuclein A53T mutant protein in rat PC12 cells at 43 uM after 8 hrs by immunoblotting; assay type: functional, cell-based; summary of the method: as §2
[20] = biological target: Huntingtin (Homo sapiens) (UniProt P42858); test: Inhibition of EGFP-tagged huntingtin aggregation expressed in african green monkey COS7 cells at 140 uM after 24 hrs by […] in presence of 0.2 uM rapamycin; assay type: cell-based; details: COS-7
Saccharomyces cerevisiae [21] = test: Enhancement of 20 nM rapamycin-mediated cytostatic effect in yeast BY4742 after 48 to 96 hrs; assay type: functional, organism-based
Saccharomyces cerevisiae [22] = test: Enhancement of rapamycin-mediated cytostatic effect in yeast RM11-1a after 48 to 96 hrs; assay type: functional
Saccharomyces bayanus [23] = test: Enhancement of rapamycin-mediated cytostatic effect in Saccharomyces bayanus after 48 to 96 hrs; assay type: functional
Saccharomyces mikatae [24] = test: Enhancement of rapamycin-mediated cytostatic effect in Saccharomyces mikatae after 48 to 96 hrs; assay type: functional
Saccharomyces paradoxus [25] = test: Enhancement of rapamycin-mediated cytostatic effect in Saccharomyces paradoxus after 48 to 96 hrs; assay type: functional
Saccharomyces cerevisiae [26] = test: Enhancement of anisomycin-mediated cytostatic effect in yeast BY4742 after 48 to 96 hrs; assay type: functional, organism-based
Saccharomyces cerevisiae [27] = test: Enhancement of CHX-mediated cytostatic effect in yeast BY4742 after 48 to 96 hrs; assay type: functional, organism-based
Saccharomyces cerevisiae [28] = test: Enhancement of nocodazole-mediated cytostatic effect in yeast BY4742 after 48 to 96 hrs; assay type: functional, organism-based
Saccharomyces cerevisiae [29] = test: Enhancement of tunicamycin-mediated cytostatic effect in yeast BY4742 after 48 to 96 hrs; assay type: functional, organism-based
PC-12 [30] = test: Enhancement of autophagy in rat PC12 cells assessed as decrease in alpha-synuclein A53T mutant level at 5 mg/ml by densitometry; assay type: functional, cell-based; summary of the method: as §1
Saccharomyces cerevisiae [31] = test: Enhancement of menadione-mediated cytostatic effect in yeast BY4742 after 48 to 96 hrs; assay type: functional, organism-based
PC-12 [32] = test: Enhancement of autophagy in rat PC12 cells assessed as decrease in alpha-synuclein A53T mutant level at 47 uM by immunoblotting; assay type: functional, cell-based; summary of the method: as §1
PC-12 [33] = test: Enhancement of rapamycin-induced clearance of alpha-synuclein A53T mutant protein in rat PC12 cells at 47 uM after 8 hrs by immunoblotting; assay type: functional, cell-based; summary of the method: as §2
[34] = biological target: Huntingtin (Homo sapiens) (UniProt P42858); test: Inhibition of EGFP-tagged huntingtin aggregation expressed in african green monkey COS7 cells at 47 uM after 24 hrs by […] in presence of 0.2 uM rapamycin; assay type: cell-based; details: COS-7
Saccharomyces cerevisiae [35] = test: Inhibition of 50 nM rapamycin-mediated cytostatic effect in yeast BY4742 after 48 to 96 hrs; assay type: functional, organism-based
Saccharomyces cerevisiae [36] = test: Inhibition of rapamycin-mediated cytostatic effect in yeast RM11-1a after 48 to 96 hrs; assay type: functional
Saccharomyces bayanus [37] = test: Inhibition of rapamycin-mediated cytostatic effect in Saccharomyces bayanus after 48 to 96 hrs; assay type: functional
Saccharomyces mikatae [38] = test: Inhibition of rapamycin-mediated cytostatic effect in Saccharomyces mikatae after 48 to 96 hrs; assay type: functional
Saccharomyces paradoxus [39] = test: Inhibition of rapamycin-mediated cytostatic effect in Saccharomyces paradoxus after 48 to 96 hrs; assay type: functional

Chain of Huntingtin (Homo sapiens) (P42858 whole entry): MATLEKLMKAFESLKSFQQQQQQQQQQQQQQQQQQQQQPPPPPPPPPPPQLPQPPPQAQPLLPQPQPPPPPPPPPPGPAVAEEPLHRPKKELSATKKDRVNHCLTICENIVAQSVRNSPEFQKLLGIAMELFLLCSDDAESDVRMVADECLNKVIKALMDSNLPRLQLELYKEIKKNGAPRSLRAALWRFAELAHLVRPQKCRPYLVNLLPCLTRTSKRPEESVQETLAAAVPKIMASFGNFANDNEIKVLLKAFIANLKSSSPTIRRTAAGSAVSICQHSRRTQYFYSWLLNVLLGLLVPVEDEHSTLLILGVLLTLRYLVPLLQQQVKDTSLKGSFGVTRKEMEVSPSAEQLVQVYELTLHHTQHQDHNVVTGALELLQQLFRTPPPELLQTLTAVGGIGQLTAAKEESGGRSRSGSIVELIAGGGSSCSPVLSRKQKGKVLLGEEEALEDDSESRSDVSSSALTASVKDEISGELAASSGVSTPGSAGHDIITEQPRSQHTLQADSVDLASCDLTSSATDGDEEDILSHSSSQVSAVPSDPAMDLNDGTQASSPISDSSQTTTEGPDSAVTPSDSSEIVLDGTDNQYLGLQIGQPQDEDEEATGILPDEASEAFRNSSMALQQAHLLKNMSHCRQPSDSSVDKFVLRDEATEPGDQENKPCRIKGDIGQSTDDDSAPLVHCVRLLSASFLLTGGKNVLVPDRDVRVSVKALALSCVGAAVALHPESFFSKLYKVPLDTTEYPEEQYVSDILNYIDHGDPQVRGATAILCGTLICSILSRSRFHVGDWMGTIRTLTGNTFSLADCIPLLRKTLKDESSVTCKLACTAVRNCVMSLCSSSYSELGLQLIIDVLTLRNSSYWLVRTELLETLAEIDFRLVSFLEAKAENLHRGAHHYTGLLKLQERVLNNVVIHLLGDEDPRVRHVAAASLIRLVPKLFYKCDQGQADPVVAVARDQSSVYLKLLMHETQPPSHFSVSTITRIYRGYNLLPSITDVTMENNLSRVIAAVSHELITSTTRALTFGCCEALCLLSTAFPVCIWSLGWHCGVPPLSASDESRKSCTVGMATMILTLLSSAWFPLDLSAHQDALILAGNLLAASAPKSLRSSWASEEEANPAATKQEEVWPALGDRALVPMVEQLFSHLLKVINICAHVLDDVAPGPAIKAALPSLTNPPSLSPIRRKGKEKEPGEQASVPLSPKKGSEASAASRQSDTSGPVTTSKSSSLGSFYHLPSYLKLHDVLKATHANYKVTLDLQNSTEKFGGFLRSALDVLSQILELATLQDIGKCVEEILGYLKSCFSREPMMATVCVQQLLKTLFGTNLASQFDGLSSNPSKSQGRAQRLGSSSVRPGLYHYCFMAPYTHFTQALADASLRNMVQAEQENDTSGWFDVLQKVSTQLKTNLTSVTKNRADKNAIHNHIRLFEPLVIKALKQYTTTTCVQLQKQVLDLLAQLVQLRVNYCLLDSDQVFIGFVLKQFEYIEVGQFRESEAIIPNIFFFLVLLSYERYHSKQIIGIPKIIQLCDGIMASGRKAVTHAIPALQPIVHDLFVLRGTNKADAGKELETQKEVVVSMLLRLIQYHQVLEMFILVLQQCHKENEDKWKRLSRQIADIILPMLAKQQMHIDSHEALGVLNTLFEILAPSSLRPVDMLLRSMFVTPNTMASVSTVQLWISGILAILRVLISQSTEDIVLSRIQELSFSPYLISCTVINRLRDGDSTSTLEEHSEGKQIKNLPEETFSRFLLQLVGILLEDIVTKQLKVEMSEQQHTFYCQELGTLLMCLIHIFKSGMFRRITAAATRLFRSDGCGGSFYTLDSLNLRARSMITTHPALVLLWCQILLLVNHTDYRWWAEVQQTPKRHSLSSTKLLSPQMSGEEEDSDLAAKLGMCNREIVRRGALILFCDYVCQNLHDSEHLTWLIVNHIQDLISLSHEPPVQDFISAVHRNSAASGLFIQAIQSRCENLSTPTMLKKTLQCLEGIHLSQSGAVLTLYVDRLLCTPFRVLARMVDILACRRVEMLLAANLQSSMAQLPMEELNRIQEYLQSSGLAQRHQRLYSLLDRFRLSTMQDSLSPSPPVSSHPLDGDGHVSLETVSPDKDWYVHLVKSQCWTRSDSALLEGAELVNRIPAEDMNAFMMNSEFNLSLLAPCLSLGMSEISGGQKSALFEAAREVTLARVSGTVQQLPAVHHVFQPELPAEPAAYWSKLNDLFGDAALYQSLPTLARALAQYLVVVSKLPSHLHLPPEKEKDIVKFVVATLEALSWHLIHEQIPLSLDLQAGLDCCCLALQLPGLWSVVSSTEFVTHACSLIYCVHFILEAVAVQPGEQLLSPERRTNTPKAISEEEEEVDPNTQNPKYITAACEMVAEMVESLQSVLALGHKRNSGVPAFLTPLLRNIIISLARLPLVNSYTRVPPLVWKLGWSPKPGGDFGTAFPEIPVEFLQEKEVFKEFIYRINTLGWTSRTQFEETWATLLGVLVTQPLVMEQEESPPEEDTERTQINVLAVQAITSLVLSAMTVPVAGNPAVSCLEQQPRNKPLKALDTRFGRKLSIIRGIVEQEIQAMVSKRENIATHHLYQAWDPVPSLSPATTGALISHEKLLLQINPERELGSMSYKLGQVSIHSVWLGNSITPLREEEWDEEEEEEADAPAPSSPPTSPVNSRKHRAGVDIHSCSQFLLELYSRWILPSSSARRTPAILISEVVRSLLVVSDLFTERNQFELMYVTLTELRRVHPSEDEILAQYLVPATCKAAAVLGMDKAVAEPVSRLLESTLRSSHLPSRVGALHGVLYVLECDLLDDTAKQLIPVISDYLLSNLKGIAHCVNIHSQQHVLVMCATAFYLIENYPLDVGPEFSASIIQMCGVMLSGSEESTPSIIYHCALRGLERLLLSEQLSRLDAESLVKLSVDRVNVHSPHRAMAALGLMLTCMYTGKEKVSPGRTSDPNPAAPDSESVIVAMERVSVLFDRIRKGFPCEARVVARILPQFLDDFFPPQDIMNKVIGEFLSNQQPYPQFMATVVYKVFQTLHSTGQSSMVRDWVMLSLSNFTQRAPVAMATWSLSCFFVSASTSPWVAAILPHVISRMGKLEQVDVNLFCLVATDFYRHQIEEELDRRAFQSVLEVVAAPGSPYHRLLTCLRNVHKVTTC

SMILES | Activity (PC-12 [1]) | Activity [2] | inhibition [3] | inhibition [4] | inhibition [5] | inhibition [6] | Activity (HeLa [7]) | Activity (HeLa [8]) | Activity (Drosophila melanogaster [9]) | Activity (Drosophila melanogaster [10]) | inhibition [11] | Activity (COS-7 [12]) | Activity (COS-7 [13]) | Activity (COS-7 [14]) | Activity (COS-7 [15]) | Activity (COS-7 [16]) | inhibition (HeLa [17]) | EC50 (Saccharomyces cerevisiae [21]) [µM] | Activity (Saccharomyces cerevisiae [22]) | Activity (Saccharomyces bayanus [23]) | other results
Nn1cnc2c(c1=O)C1(CCCC1)Cc1ccccc1-2 | Active | Non-toxic | Active | Active | inactive | inactive | Active | Active | Active | Non-toxic | inactive | inactive | inactive | inactive | inactive | inactive | inactive | 4.9 | Active | Active | Activity (PC-12 [18]): Active; Activity (PC-12 [19]): Active; inhibition [20]: Active; Activity (Saccharomyces mikatae [24]): Active; Activity (Saccharomyces paradoxus [25]): Active; Activity (Saccharomyces cerevisiae [26]): Active; Activity (Saccharomyces cerevisiae [27]): Active; Activity (Saccharomyces cerevisiae [28]): Active; Activity (Saccharomyces cerevisiae [29]): Active; Activity (PC-12 [30]): Active; Activity (Saccharomyces cerevisiae [31]): Active; Activity (PC-12 [32]): Active
C=CCNc1ncnc2ccc(Br)cc12 | Active | Non-toxic | Active | Active | inactive | inactive | Active | Active | Active | Non-toxic | inactive | inactive | inactive | inactive | inactive | inactive | inactive | > 50 | Active | Active | Activity (PC-12 [33]): Active; inhibition [34]: Active; Activity (Saccharomyces mikatae [24]): Active; Activity (Saccharomyces paradoxus [25]): Active; Activity (PC-12 [30]): Active; Activity (PC-12 [32]): Active
S=C(S)OC1CC2CC1C1CCCC21 (stereo not drawn) |  |  |  |  |  |  |  |  |  |  |  |  |  |  |  |  |  |  |  |  | EC50 (Saccharomyces cerevisiae [35]): 0.412 µM; inhibition (Saccharomyces cerevisiae [36]): Active; inhibition (Saccharomyces bayanus [37]): Active; inhibition (Saccharomyces mikatae [38]): Active; inhibition (Saccharomyces paradoxus [39]): Active
